Where two headings read alike, the source gives them in different places.
Key:
VL51 cells [1] = assay: Mitochondrial membrane potential; format: cell-based, human; settings: 24 h, 0.5 and 1.0 μM, VL51, JC-1
In short: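 VL51 lymphoma cells were grown in RPMI-1640 with 20% FBS, pen-strep-neomycin and 1% L-glutamine at 37 °C, 5% CO2. Cells were treated 24 h with test compound diluted from a 10 mM DMSO stock. They were then labelled with JC-1 and analysed by flow cytometry in the FL1 and FL2 channels.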

[2] = test system: non-Hodgkin lymphoma (NHL) cells HBL1, SU-DHL-10, MINO, VL51; assay: MTT cell proliferation assay, panel of four NHL cell lines; format: cell-based, human; settings: for reduction in the percentage of cellular proliferation: 1 μM, 72 h incubation, towards each cell line
[3] = test system: A549, CCRF-CEM and VL51 cells; assay: Apoptosis assay; format: cell-based, human; settings: 48 h incubation; annexin-V/PI
In short: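 A549, CCRF-CEM and VL51 cultured at 37 °C, 5% CO2; lymphoma line in RPMI-1640 with 20% FBS, pen-strep-neomycin and 1% L-glutamine. Test compound from 10 mM DMSO stock, several concentrations, 48 h. Annexin-V Fluos kit per manufacturer: annexin-V-FITC (FL1) and PI (FL3) by flow cytometry. Apoptotic % = annexin-V+ plus annexin-V/PI double-positive cells; mean ± S.E.M., three independent experiments.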

colon cancer subpanel = assay: NCI five-dose screening, colon cancer subpanel; format: cell-based, human; settings: for GI50: Homo sapiens
In short: (§1)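 Run by NCI. Prescreen at 10^-5 M across 60 human lines from nine tumour types: leukemia, NSCLC, colon, CNS, melanoma, ovarian, renal, prostate, breast. GI50 is the concentration inhibiting cell growth by 50%. MG_MID is the arithmetic mean GI50 over tested lines; where 50% inhibition was not reached, the highest tested concentration was used.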

[4] = test system: VL51 (marginal zone lymphoma, MZL) cells; assay: MTT cell proliferation assay, VL51; format: cell-based; settings: Homo sapiens, VL51, 72 h, bound stated
PBL stimulated with PHA = assay: Cytotoxicity in PHA-stimulated human PBLs; format: cell-based; settings: 72 h, read-out: IC50 (compound concentration required to inhibit cell growth by 50%)
In short: (§2)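 Healthy-donor human PBLs; non-adherent cells at 5×10^5 cells/mL in growth medium. Proliferating cultures received PHA; resting cultures used the same density without PHA. Graded compound concentrations from 10 mM DMSO stocks. Viability by MTT after 72 h incubation. IC50 is the concentration inhibiting cell growth by 50%.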

leukemia cell lines = assay: NCI five-dose screening, leukemia subpanel; format: cell-based, human; settings: for GI50: Homo sapiens, read-out: GI50 values (range over subpanel)
In short: as §1

[5] = test system: PBL not stimulated with PHA; assay: Cytotoxicity in resting human PBLs; format: cell-based; settings: 72 h, read-out: IC50 (compound concentration required to inhibit cell growth by 50%)
In short: as §2

VL51 cells [6] = assay: p-histone H3 staining of mitotic cells by flow cytometry; format: cell-based, human; settings: 24 h
In short: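 VL51 lymphoma cells in RPMI-1640 with 20% FBS, penicillin-streptomycin-neomycin and 1% L-glutamine at 37 °C, 5% CO2. Seeded at 2.0×10^5 per well in 6-well plates, then treated 24 h at indicated concentrations. Harvested by centrifugation, fixed in 70% ice-cold ethanol, stained with anti-phospho-histone H3 antibody plus PI, and analysed by flow cytometry as % p-H3-positive (mitotic) cells.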

prostate cell lines = assay: NCI five-dose screening, prostate subpanel; format: cell-based; settings: Homo sapiens, read-out: GI50 values (range over subpanel)
In short: as §1

renal cancer subpanel = assay: NCI five-dose screening, renal cancer subpanel; format: cell-based; settings: Homo sapiens, TK-10, read-out: GI50 (range over subpanel)
In short: as §1

tubulin = assay: Inhibition of tubulin assembly; format: biochemical; settings: compared with 3d / CA-4
[7] = test system: tubulin (colchicine site); assay: Inhibition of [3H]colchicine binding to tubulin; settings: 5 μM inhibitor; 0.5 μM tubulin, 5.0 μM [3H]colchicine

COc1ccc(Cn2cc3c(c2-c2cc(OC)c(OC)c(OC)c2)CCCc2cnoc2-3)cc1 [3u, 8-(4-Methoxybenzyl)-7-(3,4,5-trimethoxyphenyl)-4,5,6,8-tetrahydropyrrolo[3’,4’:3,4]cyclohepta[1,2-d][1,2]oxazole]
depolarization of the mitochondrial membrane (VL51 cells [1]): depolarization was extensive
reduction in the percentage of cellular proliferation [2]: higher than 50%
induction of apoptosis [3]: massive apoptosis in a dose-dependent manner
GI50 (colon cancer subpanel; read-out: GI50 values (range over subpanel)): 390 to 1610 nM
calculated MG_MID for subpanel (colon cancer subpanel; colon cancer subpanel): 0.88 µM
IC50 [4]: < 500 nM
IC50 (PBL stimulated with PHA): > 10 µM
GI50 (leukemia cell lines): 350 to 1560 nM
calculated MG_MID for subpanel (leukemia cell lines; leukemia subpanel): 0.65 µM
IC50 [5]: > 10 µM

COc1ccc(Cn2cc3c(c2-c2ccccc2)CCCc2cnoc2-3)cc1 [3d, 8-(4-Methoxybenzyl)-7-phenyl-4,5,6,8-tetrahydropyrrolo[3’,4’:3,4]cyclohepta[1,2-d][1,2]oxazole]
depolarization of the mitochondrial membrane (VL51 cells [1]): slight depolarization of the mitochondrial membrane
induction of apoptosis [3]: induced apoptosis to a lesser extent
IC50 (PBL stimulated with PHA): > 10 µM
increase of mitotic cells (p-histone H3 positive) (VL51 cells [6]): did not observe a significant increase of mitotic cells
IC50 [5]: > 10 µM

COc1ccc(Cn2cc3c(c2-c2cc(OC)c(OC)c(OC)c2)CCCc2cnoc2-3)cc1N [3z, 2-Methoxy-5-((7-(3,4,5-trimethoxyphenyl)-5,6-dihydropyrrolo[3’,4’:3,4]cyclohepta[1,2-d]isoxazol-8(4H)-yl)methyl)aniline]
GI50 (prostate cell lines): 430 to 840 nM
depolarization of the mitochondrial membrane (VL51 cells [1]): depolarization was extensive
reduction in the percentage of cellular proliferation [2]: higher than 50%
IC50 ([2]; Homo sapiens, 72 h, read-out: IC50 values (range over all four NHL cell lines)): 100 to 500 nM
induction of apoptosis [3]: massive apoptosis in a dose-dependent manner
GI50 (colon cancer subpanel; HCC 2998, read-out: GI50 (range over subpanel)): 380 to 560 nM
IC50 [4]: < 500 nM
IC50 (PBL stimulated with PHA): > 10 µM
GI50 (renal cancer subpanel): 360 to 840 nM
GI50 (leukemia cell lines): 300 to 650 nM
IC50 [5]: > 10 µM

COc1ccc(Cn2cc3c(c2-c2ccc(OC)cc2)CCCc2cnoc2-3)cc1 [3p, 8-(4-Methoxybenzyl)-7-(4-methoxyphenyl)-4,5,6,8-tetrahydropyrrolo[3’,4’:3,4]cyclohepta[1,2-d][1,2]oxazole]
fold less active on tubulin assembly (tubulin): about 4 fold

COc1ccc(/C=C\c2cc(OC)c(OC)c(OC)c2)cc1O [CA-4, combretastatin A-4]
Inhibition of colchicine binding % Inhibition ± SD [7]: 98 ± 2%

— article PMC10287037 (European journal of medicinal chemistry, 2023)
